Laboratory results as given in ChEMBL document CHEMBL4308835, “Fluorine-Substituted Pyrrolo[2,3- d]Pyrimidine Analogues with Tumor Targeting via Cellular Uptake by Folate Receptor α and the Proton-Coupled Folate Transporter and Inhibition of de Novo Purine Nucleotide Biosynthesis” (J Med Chem, 2018).
The source made the active and inactive calls. The calls are words filed in the database; no cut-off is given here.

Columns and labels:
IGROV-1 [1] = test: Antiproliferative activity against human IGROV1 cells harboring non targeted control shRNA sequence after 96 hrs by Cell-Titer Blue assay; assay type: functional, cell-based; conditions: IGROV-1, 96 h
[2] = molecular target: T1, Proton-coupled folate transporter (Homo sapiens) (UniProt Q96NT5); test: Inhibition of human PCFT expressed in Chinese hamster R2/PCFT4 cells assessed as reduction in [3H]MTX uptake at pH 5.5 at 10 uM measured over 2 mins relative to control; assay type: cell-based
T1 sequence (whole entry): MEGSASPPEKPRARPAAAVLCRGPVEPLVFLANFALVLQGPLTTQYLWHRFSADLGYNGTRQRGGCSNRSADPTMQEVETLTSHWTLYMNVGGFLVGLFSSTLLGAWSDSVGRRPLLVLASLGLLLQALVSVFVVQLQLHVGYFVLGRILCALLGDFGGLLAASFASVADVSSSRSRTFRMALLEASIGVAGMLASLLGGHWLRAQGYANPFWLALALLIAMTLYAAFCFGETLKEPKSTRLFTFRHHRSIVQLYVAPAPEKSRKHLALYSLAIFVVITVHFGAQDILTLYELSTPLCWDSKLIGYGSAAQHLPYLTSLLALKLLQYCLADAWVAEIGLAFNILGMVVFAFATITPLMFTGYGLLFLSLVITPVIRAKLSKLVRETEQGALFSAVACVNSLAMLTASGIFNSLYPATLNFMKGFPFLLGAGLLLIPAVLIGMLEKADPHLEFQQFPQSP

[3] = Antiproliferative activity in Chinese hamster R2 cells deficient in RFC, PCFT, and FRalpha assessed as reduction in cell growth after 96 hrs by Cell-Titer Blue assay; assay type: cell-based; conditions: Cricetulus griseus, R2, 96 h
Homo sapiens [4] = organism: Homo sapiens; test: Selectivity ratio of IC50 for human RFC2 expressed in human HeLa R1-11 cells to IC50 for human FR2 expressed in human HeLa R1-11 cells; assay type: cell-based
[5] = molecular target: T1, Proton-coupled folate transporter (Homo sapiens); test: Inhibition of human PCFT expressed in Chinese hamster R2/PCFT4 cells assessed as reduction in [3H]MTX uptake at pH 5.5 at 1 to 10 uM measured over 2 mins; assay type: cell-based
[6] = molecular target: T2, Trifunctional purine biosynthetic protein adenosine-3 (Homo sapiens, UniProt P22102); test: Inhibition of GARFTase in human IGROV1 cells assessed as decrease in incorporation of [14C(U)glycine into [14C]formyl GAR formation after 24 hrs; assay type: cell-based
T2 sequence (P22102 whole entry): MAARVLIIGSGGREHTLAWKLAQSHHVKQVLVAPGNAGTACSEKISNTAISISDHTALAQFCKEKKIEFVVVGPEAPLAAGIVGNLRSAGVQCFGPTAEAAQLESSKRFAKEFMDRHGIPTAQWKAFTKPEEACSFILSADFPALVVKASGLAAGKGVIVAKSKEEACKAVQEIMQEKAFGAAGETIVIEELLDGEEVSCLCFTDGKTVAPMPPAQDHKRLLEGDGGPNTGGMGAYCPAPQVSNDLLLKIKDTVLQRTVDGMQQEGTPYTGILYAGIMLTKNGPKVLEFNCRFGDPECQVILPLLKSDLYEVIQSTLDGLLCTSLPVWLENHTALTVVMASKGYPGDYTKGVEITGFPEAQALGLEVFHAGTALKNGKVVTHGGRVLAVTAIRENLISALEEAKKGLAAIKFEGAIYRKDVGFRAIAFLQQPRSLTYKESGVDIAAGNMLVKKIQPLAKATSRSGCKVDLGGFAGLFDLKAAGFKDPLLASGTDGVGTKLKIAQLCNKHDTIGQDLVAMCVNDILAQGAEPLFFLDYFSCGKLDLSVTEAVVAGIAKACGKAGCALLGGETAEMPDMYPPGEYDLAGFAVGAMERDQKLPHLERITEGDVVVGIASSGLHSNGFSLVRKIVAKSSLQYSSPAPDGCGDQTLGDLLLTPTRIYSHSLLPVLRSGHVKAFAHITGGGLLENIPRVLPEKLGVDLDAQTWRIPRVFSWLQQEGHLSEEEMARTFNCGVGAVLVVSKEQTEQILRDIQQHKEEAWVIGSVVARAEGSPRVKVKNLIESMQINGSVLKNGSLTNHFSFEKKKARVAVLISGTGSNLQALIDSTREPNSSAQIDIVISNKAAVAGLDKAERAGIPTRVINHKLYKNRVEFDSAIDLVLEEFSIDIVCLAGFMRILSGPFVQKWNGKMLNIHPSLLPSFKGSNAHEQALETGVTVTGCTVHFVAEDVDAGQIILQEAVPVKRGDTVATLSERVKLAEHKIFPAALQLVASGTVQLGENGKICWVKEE

IGROV-1 [7] = test: Antiproliferative activity against FRalpha […] human IGROV1 KD4 cells after 96 hrs by Cell-Titer Blue assay; assay type: functional, cell-based; conditions: IGROV-1, 96 h
[8] = molecular target: T1, Proton-coupled folate transporter (Homo sapiens); test: Inhibition of human PCFT expressed in Chinese hamster R2/PCFT4 cells assessed as reduction in [3H]MTX uptake at pH 5.5 at 1 uM measured over 2 mins relative to control; assay type: cell-based
IGROV-1 [9] = test: Antiproliferative activity against wild type human IGROV1 cells after 96 hrs by Cell-Titer Blue assay; assay type: functional, cell-based; conditions: IGROV-1, 96 h
Homo sapiens [10] = organism: Homo sapiens; test: Selectivity ratio of IC50 for human RFC2 expressed in human HeLa R1-11 cells to IC50 for human PCFT4 expressed in human HeLa R1-11 cells; assay type: cell-based
[11] = molecular target: T3, Reduced folate transporter (Homo sapiens) (UniProt P41440); test: Inhibition of human RFC2 expressed in human HeLa R1-11 cells assessed as reduction in [3H]MTX uptake at pH 7.2 at 10 uM measured over 2 mins relative to control; assay type: cell-based
T3 sequence (whole entry): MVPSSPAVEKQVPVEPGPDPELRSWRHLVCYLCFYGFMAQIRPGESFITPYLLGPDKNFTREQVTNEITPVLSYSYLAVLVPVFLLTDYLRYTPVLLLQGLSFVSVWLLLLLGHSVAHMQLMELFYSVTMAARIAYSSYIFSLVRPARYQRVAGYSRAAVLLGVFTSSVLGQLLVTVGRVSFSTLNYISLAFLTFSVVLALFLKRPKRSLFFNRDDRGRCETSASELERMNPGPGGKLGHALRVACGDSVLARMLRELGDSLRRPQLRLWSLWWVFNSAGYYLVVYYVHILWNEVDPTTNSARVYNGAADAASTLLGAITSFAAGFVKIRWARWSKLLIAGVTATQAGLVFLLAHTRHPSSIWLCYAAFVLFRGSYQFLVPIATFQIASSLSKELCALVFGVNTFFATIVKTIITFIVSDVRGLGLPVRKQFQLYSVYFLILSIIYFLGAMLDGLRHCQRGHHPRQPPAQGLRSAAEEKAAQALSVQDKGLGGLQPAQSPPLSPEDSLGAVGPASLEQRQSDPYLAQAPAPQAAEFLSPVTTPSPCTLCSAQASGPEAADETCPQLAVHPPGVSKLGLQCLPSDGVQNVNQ

A2780 = test: Antiproliferative activity against human A2780 cells after 96 hrs by Cell-Titer Blue assay; assay type: functional, cell-based; conditions: A2780, 96 h
[12] = molecular target: T4, Proton-coupled folate transporter (Homo sapiens, UniProt Q96NT5); test: Inhibition of human PCFT expressed in Chinese hamster R2/PCFT4 cells assessed as reduction in [3H]MTX uptake at pH 5.5 measured over 2 mins by Dixon plot analysis; assay type: cell-based
T4 sequence (Q96NT5 whole entry): T1 sequence (whole entry)
Summary of the method: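 Competitor concentrations ranged from 0.05 to 0.5 μM. Ki was obtained by Dixon plot. Mean ± SE of four independent experiments.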

IGROV-1 [13] = test: Antiproliferative activity against FRalpha […] human IGROV1 KD10 cells after 96 hrs by Cell-Titer Blue assay; assay type: functional, cell-based; conditions: IGROV-1, 96 h
[14] = molecular target: T3, Reduced folate transporter (Homo sapiens); test: Inhibition of human RFC2 expressed in human HeLa R1-11 cells assessed as reduction in [3H]MTX uptake at pH 7.2 at 1 uM measured over 2 mins relative to control; assay type: cell-based
[15] = molecular target: Folate receptor alpha (Homo sapiens) (UniProt P15328); test: Displacement of [3H]folic acid from human FRalpha expressed in Chinese hamster RT16 cells at 10 to 1000 nM after 15 mins; assay type: cell-based
Summary of the method: (§1)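 RT16 (FRα) or D4 (FRβ) CHO cells at ~80% confluence were washed with PBS at 4 °C, then with pH 3.5 acetate buffer to strip bound folate, then HEPES-buffered saline pH 7.4. Cells were incubated with 50 nM [³H]folic acid plus competitor (10–1000 nM) for 15 min at 4 °C, washed, and solubilized in NaOH. Bound radioactivity was normalized to protein.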

[16] = Toxicity in NCR SCID mouse xenografted with human IGROV1 cells assessed as weight loss median nadir at 95 mg/kg, iv treated once daily for 4 days per week for 4 weeks starting from 3 days post implantation and measured after conclusion of therapy; assay type: organism-based; conditions: in vivo
Summary of the method: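 Female ICR SCID mice, 10 weeks old, kept on a folate-deficient diet for 14 days before bilateral subcutaneous IGROV1 implants; a control cohort was fed folate-replete chow. Randomized at 5 mice/group. […] Tumors measured twice weekly; body weights recorded daily.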

IGROV-1 [17] = test: Antiproliferative activity against human IGROV1 cells at 1 to 1000 nM in presence of 320 uM AICA after 96 hrs by Cell-Titer Blue assay; assay type: functional, cell-based
Summary of the method: (§2)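 IGROV1 cells, 2000/well, in folate-free RPMI 1640 with 10% dialyzed FBS, L-glutamine, 25 nM LCV. A range of drug concentrations was given with thymidine (10 μM), adenosine (60 μM) or AICA (320 μM) added. After 96 h, proliferation was measured by Cell-Titer Blue fluorescence. At least triplicate experiments.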

[18] = Toxicity in NCR SCID mouse xenografted with human IGROV1 cells assessed as weight loss median nadir at 95 mg/kg, iv treated once daily for 4 days per week for 4 weeks starting from 3 days post implantation and measured at day 18 post last dose relative to control; assay type: organism-based; conditions: in vivo
IGROV-1 [19] = test: Antiproliferative activity against human IGROV1 cells at 1 to 1000 nM in presence of 60 uM adenosine after 96 hrs by Cell-Titer Blue assay; assay type: functional, cell-based; summary of the method: as §2
IGROV-1 [20] = test: Anticlonogenic activity against human IGROV1 cells incubated for 24 hrs followed by compound wash out and measured after 10 days by methylene blue staining-based assay; assay type: functional, cell-based
Summary of the method: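 IGROV1 cells plated in folate-free RPMI 1640 (pH 7.2), 10% dialyzed FBS, 25 nM LCV. After 24 h adherence, exposed to drug (0–20 μM) for 24 h at pH 6.8 (25 mM PIPES/25 mM HEPES). Washed, then grown drug-free at pH 7.2 (100 mM HEPES) with 25 nM LCV for up to 10 days at 37 °C. Colonies stained with methylene blue and counted electronically. Values normalized to vehicle controls. Triplicate experiments.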

IGROV-1 [21] = test: Antiproliferative activity against human IGROV1 cells at 1 to 1000 nM in presence of 10 uM thymidine after 96 hrs by Cell-Titer Blue assay; assay type: functional, cell-based; summary of the method: as §2
[22] = Toxicity in NCR SCID mouse xenografted with human IGROV1 cells assessed as weight loss median nadir at 95 mg/kg, iv treated once daily for 4 days per week for 4 weeks starting from 3 days post implantation and measured at day 14 post last dose relative to control; assay type: organism-based; conditions: in vivo
[23] = molecular target: T3, Reduced folate transporter (Homo sapiens); test: Inhibition of human RFC2 expressed in human HeLa R1-11 cells assessed as reduction in [3H]MTX uptake at pH 7.2 at 10 uM measured over 2 mins relative to control
[24] = Binding affinity to human RFC expressed in Chinese hamster PC43-10 cells assessed as antiproliferative activity measured as reduction in cell growth after 96 hrs by Cell-Titer Blue assay
[25] = Binding affinity to human PCFT expressed in Chinese hamster R2/PCFT4 cells assessed as antiproliferative activity measured as reduction in cell growth after 96 hrs by Cell-Titer Blue assay
[26] = molecular target: Folate receptor beta (Homo sapiens) (UniProt P14207); test: Displacement of [3H]folic acid from human FRbeta expressed in Chinese hamster D4 cells at 10 to 1000 nM after 15 mins; assay type: cell-based; summary of the method: as §1
Sequence of Folate receptor beta (Homo sapiens) (P14207 17-230 limits assumed): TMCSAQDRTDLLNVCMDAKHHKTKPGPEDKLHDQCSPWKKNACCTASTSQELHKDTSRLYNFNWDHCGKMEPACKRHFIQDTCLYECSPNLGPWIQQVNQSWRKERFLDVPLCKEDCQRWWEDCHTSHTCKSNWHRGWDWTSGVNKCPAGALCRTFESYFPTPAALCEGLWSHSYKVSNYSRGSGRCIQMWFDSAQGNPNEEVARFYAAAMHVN

Sequence of Folate receptor alpha (Homo sapiens) (P15328 25-234 limits assumed): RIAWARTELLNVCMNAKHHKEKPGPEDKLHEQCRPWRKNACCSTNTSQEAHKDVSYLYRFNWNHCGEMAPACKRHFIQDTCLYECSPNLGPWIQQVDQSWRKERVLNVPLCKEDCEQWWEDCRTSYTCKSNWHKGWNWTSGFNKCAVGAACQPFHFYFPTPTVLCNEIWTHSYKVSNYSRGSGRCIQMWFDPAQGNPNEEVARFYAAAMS

SMILES	IC50 (IGROV-1 [1]) [nM]	inhibition [2]	IC50 [3] [nM]	inhibition [5]	IC50 [6] [nM]	IC50 (IGROV-1 [7]) [nM]	inhibition [8]	IC50 (IGROV-1 [9]) [nM]	inhibition [11]	IC50 (A2780) [nM]	Ki [12] [nM]	IC50 (IGROV-1 [13]) [nM]	inhibition [14]	inhibition [15]	other results
Nc1nc2[nH]c(CCCc3ccc(C(=O)N[C@@H](CCC(=O)O)C(=O)O)c(F)c3)cc2c(=O)[nH]1	1.14	90 to 95%	140	Active	1 to 2.5	41	60 to 85%	1.67	inactive	2.14	260	19.2	inactive		Ratio IC50 (Homo sapiens [4]): 97; Ratio IC50 (Homo sapiens [10]): 92
Nc1nc2[nH]c(CCCCc3csc(C(=O)N[C@@H](CCC(=O)O)C(=O)O)c3F)cc2c(=O)[nH]1	1.79	90 to 95%	> 1000	Active		138	60 to 85%	1.9	inactive	3.11	250	66.9	inactive	Active	Activity [16]: Non-Toxic; Activity (IGROV-1 [17]): inactive; Activity [18]: 12.1%; Activity (IGROV-1 [19]): inactive; IC50 (IGROV-1 [20]): 200 nM; Activity (IGROV-1 [21]): Active; Activity [22]: 15.7%
Nc1nc2[nH]c(CCCc3csc(C(=O)N[C@@H](CCC(=O)O)C(=O)O)c3)cc2c(=O)[nH]1	12.8	Active	355	Active	1	80.5	Active	12.1	< 30%	21.7	280	30.3		Active	inhibition [23]: < 30%; IC50 [24]: 197 nM; IC50 [25]: 5.4 nM; inhibition [26]: Active
